We go through 26 compounds from ChEMBL document CHEMBL3608234, “Synthesis and antiviral evaluation of a novel series of homoserine-based inhibitors of the hepatitis C virus NS3/4A serine protease” (Bioorg Med Chem Lett, 2015).

Data set [1] in a line: Inhibition of full length HCV 1b Con1 NS3/4A protease using HiLyte Fluor 610 peptide substrate by biochemical FRET assay. More on the design: species or system Hepatitis C virus (isolate Con1). In short, it runs like this: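 Fluorescence (FRET) protease assay on full-length genotype 1b Con1 HCV NS3/4A with HiLyte Fluor 610 peptide substrate; IC50 from percent inhibition versus concentration by four-parameter sigmoidal non-linear regression.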

Another data set concerns Hepatitis C virus. The data set is described as follows: Antiviral activity against HCV Con1 infected in human GS4.1 cells containing HCV Con1 subgenomic replicon assessed as reduction in NS5A protein expression by ELISA method. It is filed as functional, cell-based, Hepacivirus hominis. The conditions noted are these: genotype 1b Con1. In short, it runs like this: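 Huh-7 cells carrying HCV Con1 subgenomic replicon (GS4.1); replication followed as NS5A protein expression by ELISA; EC50 from 50% inhibition versus concentration data fitted by four-parameter sigmoidal non-linear regression.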
(In general: Replicon systems follow genome replication, usually without infectious particles.)

Data set [2] is described as follows: Cytotoxicity against human GS4.1 cells assessed as induction of cell death. It is filed as cell-based. The method in brief:
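GS4.1 cells (Huh-7 with Con1 subgenomic replicon); CC50 taken as concentration giving 50% cell death, from death versus concentration data relative to blank control.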

The nature of data set [3]: Intrinsic clearance in rat liver microsomes incubated for 2 hrs. Type of data set: ADME. The note with it: read-out: CLH. In general terms: Liver microsomes are a subcellular fraction often used to study metabolism.
The nature of data set [4]: Clearance in rat liver S9 fraction incubated for 2 hrs. It is filed as ADME, subcellular. The note with it: read-out: CLH. The method in brief:
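Rat liver S9 fraction incubation for 2 h; mean clearance from n = 2.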

The test system of a further data set is Hepatocyte. The experiment in a line: Clearance in rat cryopreserved hepatocytes incubated for 2 hrs. Type of data set: ADME, cell-based.
Data set [5] is described as follows: Intrinsic clearance in dog liver microsomes incubated for 2 hrs. The conditions noted are these: read-out: CLH. Type of data set: ADME, Canis lupus familiaris.
Data set [6] in a line: Intrinsic clearance in Cynomologus monkey liver microsomes incubated for 2 hrs. It is filed as ADME, Macaca fascicularis. The note with it: cynomolgus monkey, read-out: CLH.
Data set [7] is described as follows: Intrinsic clearance in human liver microsomes incubated for 2 hrs. It is filed as ADME. The note with it: read-out: CLH.

In turn, `COc1ccc2c(OCC[C@@H]3NC(=O)N(C)CCCC/C=C\[C@@H]4C[C@@]4(C(=O)NS(=O)(=O)C4CC4)NC3=O)cc(-c3ccccc3)nc2c1` displayed an IC50 in data set [1] of 19.8 nM. In the data set on Hepatitis C virus, the EC50 was found to be 8200 nM. For the same compound, the CC50 in data set [2] is more than 30000 nM.
The like results for `COc1ccc2c(OCC[C@@H]3NC(=O)N(C)CCCCC/C=C\[C@@H]4C[C@@]4(C(=O)NS(=O)(=O)C4CC4)NC3=O)cc(-c3ccccc3)nc2c1` were, in that order, 41 nM, 14600 nM and 53000 nM.
The corresponding values for `COc1ccc2c(OCC[C@@H]3NC(=O)N(C)CCCC/C=C\[C@@H]4C[C@@]4(C(=O)NS(=O)(=O)C4(C)CC4)NC3=O)cc(-c3csc(NC(C)C)n3)nc2c1` are 1.2 nM, 1040 nM and 37400 nM.
The compound `COc1ccc2c(OCC[C@@H]3NC(=O)N(C)CCCC/C=C\[C@@H]4C[C@@]4(C(=O)NS(=O)(=O)C4(C)CC4)NC3=O)cc(-c3nc(C(C)C)cs3)nc2c1` displayed an IC50 in [1] of 0.9 nM. Also, the EC50 in the data set on Hepatitis C virus came to 44 nM. Besides, the CC50 in data set [2] was found to be 6500 nM. In data set [3], the microsomal CLint came to 155 µL/min/mg.
Compound `COc1ccc2c(OCC[C@@H]3NC(=O)N(C)CCCC/C=C\[C@@H]4C[C@@]4(C(=O)NS(=O)(=O)C4CC4)NC3=O)cc(-c3nc(C(C)C)cs3)nc2c1F` gave an IC50 in data set [1] of 9.6 nM. In the data set with Hepatitis C virus, the EC50 turned out to be 1490 nM. Besides, in [2], the 50% cytotoxic concentration (CC50) was more than 75000 nM.
On to `COc1ccc2c(OCC[C@@H]3NC(=O)N(C)CCCC/C=C\[C@@H]4C[C@@]4(C(=O)NS(=O)(=O)C4(C)CC4)NC3=O)cc(-c3nc(C(C)C)cs3)nc2c1F`, for which, in [1], the IC50 is 8 nM. In the data set with Hepatitis C virus, the EC50 is 555 nM. The CC50 in [2] is 57100 nM.
In [1], `COc1ccc2c(OCC[C@@H]3NC(=O)N(C)CCCC/C=C\[C@@H]4C[C@@]4(C(=O)NS(=O)(=O)C4CC4)NC3=O)cc(-c3nc(C(C)C)cs3)nc2c1Cl` had an IC50 of 1.7 nM. Besides, the EC50 in the data set with Hepatitis C virus is 76.5 nM. Also, the CC50 in data set [2] came out at 40400 nM. Further, the microsomal CLint amounted to 36.6 µL/min/mg in [3]; 8.9 µL/min/mg in data set [4]; 25 µL/min/mg in data set [5]; 124 µL/min/mg in data set [6]; 263 µL/min/mg in data set [7]. This compound gave a CLH in the data set on Hepatocyte of 19.1 µL/min/mg.
As to `COc1ccc2c(OCC[C@@H]3NC(=O)N(C)CCCC/C=C\[C@@H]4C[C@@]4(C(=O)NS(=O)(=O)C4(C)CC4)NC3=O)cc(-c3nc(C(C)C)cs3)nc2c1Br`, the midpoint of inhibition in [1], the IC50, lay at 0.6 nM. Moreover, the EC50 in the data set on Hepatitis C virus stood at 20.5 nM. Further, the CC50 in data set [2] is 28300 nM. Besides, the microsomal CLint in data set [3] worked out at 16.5 µL/min/mg.
The corresponding values for `COc1ccc2c(OCC[C@@H]3NC(=O)N(C)CCCC/C=C\[C@@H]4C[C@@]4(C(=O)NS(=O)(=O)C4(C)CC4)NC3=O)cc(-c3nc(C(C)C)cs3)nc2c1C` are 2.3 nM, 85 nM, 31900 nM and 9.3 µL/min/mg.
The like results for `COc1ccc2c(OCC[C@@H]3NC(=O)N(C)CCCC/C=C\[C@@H]4C[C@@]4(C(=O)NS(=O)(=O)C4(C)CC4)NC3=O)cc(-n3ccc(C(C)C)n3)nc2c1C` were, in that order, 2 nM, 50 nM, 25600 nM and 21 µL/min/mg.
Consider `COc1ccc2c(OCC[C@@H]3NC(=O)N(C)CCCC/C=C\[C@@H]4C[C@@]4(C(=O)NS(=O)(=O)C4(C)CC4)NC3=O)cc(-n3ccc(C(C)C)n3)nc2c1Cl`, for which the IC50 in data set [1] stood at 1.1 nM. Besides, the EC50 in the data set on Hepatitis C virus is 43.4 nM. For the same compound, the CC50 in data set [2] worked out at 31000 nM.
The like results for `CCn1cc(-c2cc(OCC[C@@H]3NC(=O)N(C)CCCC/C=C\[C@@H]4C[C@@]4(C(=O)NS(=O)(=O)C4(C)CC4)NC3=O)c3ccc(OC)c(C)c3n2)cn1` were, in that order, 3 nM, 485 nM and 36700 nM.
The like results for `CCCn1cc(-c2cc(OCC[C@@H]3NC(=O)N(C)CCCC/C=C\[C@@H]4C[C@@]4(C(=O)NS(=O)(=O)C4(C)CC4)NC3=O)c3ccc(OC)c(C)c3n2)cn1` were, in that order, 1.4 nM, 145 nM and 62300 nM.
Regarding `COc1ccc2c(OCC[C@@H]3NC(=O)N(C)CCCC/C=C\[C@@H]4C[C@@]4(C(=O)NS(=O)(=O)C4(C)CC4)NC3=O)cc(-c3cc(C(F)(F)F)nn3C)nc2c1C`, the IC50 in [1] turned out to be 1 nM. The EC50 with Hepatitis C virus stood at 440 nM. Further, in [2], the CC50 amounted to 34500 nM.
In turn, `COc1ccc2c(OCC[C@@H]3NC(=O)N(C)CCCC/C=C\[C@@H]4C[C@@]4(C(=O)NS(=O)(=O)C4(C)CC4)NC3=O)cc(-n3ccc(C(F)(F)F)n3)nc2c1C` returned an IC50 in data set [1] of 1.8 nM. In addition, the EC50 in the data set with Hepatitis C virus was found to be 35 nM. For the same compound, the CC50 in data set [2] is 45800 nM. Besides, in data set [3], the microsomal CLint is 14.4 µL/min/mg.
The compound `COc1ccc2c(OCC[C@@H]3NC(=O)N(C)CCCC/C=C\[C@@H]4C[C@@]4(C(=O)NS(=O)(=O)C4(C)CC4)NC3=O)cc(-n3ccc(C(F)(F)F)n3)nc2c1Cl` came in with an IC50 in [1] of 1.1 nM. Also, the EC50 in the data set on Hepatitis C virus amounted to 15.3 nM. In addition, in data set [2], the CC50 came to 48800 nM.
The like results for `COc1ccc2c(OCC[C@@H]3NC(=O)N(C)CCCC/C=C\[C@@H]4C[C@@]4(C(=O)NS(=O)(=O)C4(F)CC4)NC3=O)cc(-c3nc(C(C)C)cs3)nc2c1Cl` were, in that order, 2.7 nM, 150 nM and 51400 nM.
In [1], `CCC1(S(=O)(=O)NC(=O)[C@@]23C[C@H]2/C=C\CCCCN(C)C(=O)N[C@@H](CCOc2cc(-c4nc(C(C)C)cs4)nc4c(Cl)c(OC)ccc24)C(=O)N3)CC1` came in with an IC50 of 3.3 nM. The EC50 with Hepatitis C virus worked out at 89 nM. Moreover, the CC50 in [2] was determined as 49300 nM.
The corresponding values for `COc1ccc2c(OCC[C@@H]3NC(=O)N(C)CCCC/C=C\[C@@H]4C[C@@]4(C(=O)NS(=O)(=O)C4(C#N)CC4)NC3=O)cc(-c3nc(C(C)C)cs3)nc2c1Cl` are 14.4 nM, more than 750 nM and more than 75000 nM.
Regarding `C#CC1(S(=O)(=O)NC(=O)[C@@]23C[C@H]2/C=C\CCCCN(C)C(=O)N[C@@H](CCOc2cc(-c4nc(C(C)C)cs4)nc4c(Cl)c(OC)ccc24)C(=O)N3)CC1`, it took 0.7 nM to reach half-maximal inhibition in [1] (IC50). The EC50 with Hepatitis C virus was found to be 28.9 nM. Also, the CC50 in data set [2] stood at 26300 nM.
The corresponding values for `COc1ccc2c(OCC[C@@H]3NC(=O)N(C)CCCC/C=C\[C@@H]4C[C@@]4(C(=O)NS(=O)(=O)N(C)C)NC3=O)cc(-c3nc(C(C)C)cs3)nc2c1Cl` are 2.1 nM, 84.5 nM and 47800 nM.
The corresponding values for `COc1ccc2c(OCC[C@@H]3NC(=O)N(C)CCCC/C=C\[C@@H]4C[C@@]4(C(=O)NS(=O)(=O)N4CCC(F)(F)C4)NC3=O)cc(-c3nc(C(C)C)cs3)nc2c1Cl` are 165 nM, more than 750 nM and 37600 nM.
The corresponding values for `COc1ccc2c(OCC[C@@H]3NC(=O)N(C)CCCC/C=C\[C@@H]4C[C@@]4(C(=O)NS(=O)(=O)N4CCOCC4)NC3=O)cc(-c3nc(C(C)C)cs3)nc2c1Cl` are 150 nM, more than 750 nM and 26400 nM.
On to `COc1ccc2c(OCC[C@@H]3NC(=O)N(C)CCCC/C=C\[C@@H]4C[C@@]4(C(=O)NS(=O)(=O)N4CCC[C@H]4C#N)NC3=O)cc(-c3nc(C(C)C)cs3)nc2c1Cl`, for which the IC50 in data set [1] stood at 264 nM. Besides, the EC50 in the data set with Hepatitis C virus was more than 750 nM. Further, the CC50 in [2] stood at 28300 nM.
The like results for `C#C[C@@H]1CCCN1S(=O)(=O)NC(=O)[C@@]12C[C@H]1/C=C\CCCCN(C)C(=O)N[C@@H](CCOc1cc(-c3nc(C(C)C)cs3)nc3c(Cl)c(OC)ccc13)C(=O)N2` were, in that order, 33.8 nM, more than 750 nM and 21200 nM.
The corresponding values for `COc1ccc2c(O[C@@H]3C[C@H]4C(=O)N[C@]5(C(=O)O)C[C@H]5/C=C\CCCCC[C@H](NC(=O)OC5CCCC5)C(=O)N4C3)cc(-c3csc(NC(C)C)n3)nc2c1` [CILUPREVIR] are 0.9 nM, 2.8 nM and 21000 nM.

Usually IC50 stands for the concentration at which inhibition is half-maximal. What is called EC50 is the concentration needed to bring the measured effect to its halfway point. In general, CC50 refers to the concentration that lowers cell viability or growth by half.
